# Assay results taken from ChEMBL document CHEMBL5331142, “Novel 1,4-Dihydropyridines as Specific Binders and Activators of SIRT3 Impair Cell Viability and Clonogenicity and Downregulate Hypoxia-Induced Targets in Cancer Cells” (J Med Chem, 2023).
# Activity calls are given as the source filed them. The calls are words filed in the database; no cut-off is given here.
# What was measured:
# [1] = biological target: T1, NAD-dependent protein deacetylase sirtuin-3, mitochondrial (Homo sapiens) (UniProt Q9NTG7); assay: Activation of N-terminal his-tagged human SIRT3 (114 to 380 residues) deacylation activity expressed in Escherichia coli at 10 uM using ACS2-acK642 as substrate in presence of NAD+ by NADH oxidation-coupled enzymatic assay; conditions: filed as activator
# T1 sequence (whole entry): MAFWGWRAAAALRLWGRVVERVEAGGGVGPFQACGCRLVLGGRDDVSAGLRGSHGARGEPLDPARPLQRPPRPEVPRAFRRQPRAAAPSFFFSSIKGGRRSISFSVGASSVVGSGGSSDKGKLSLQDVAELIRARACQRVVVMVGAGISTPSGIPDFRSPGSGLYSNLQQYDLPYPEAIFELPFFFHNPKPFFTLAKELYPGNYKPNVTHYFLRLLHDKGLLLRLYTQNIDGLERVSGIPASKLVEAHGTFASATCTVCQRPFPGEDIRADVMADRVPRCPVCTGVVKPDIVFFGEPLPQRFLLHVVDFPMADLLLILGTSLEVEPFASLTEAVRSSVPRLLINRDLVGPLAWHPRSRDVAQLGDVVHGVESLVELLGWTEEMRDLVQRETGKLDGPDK
# How it was run: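 Coupled PncA/GDH deacylation assay following NADPH oxidation to NADP+. 1.5 μM sirtuin, 50 μM substrate peptide, 100 μM NAD+, compound at 10 μM, 5% final DMSO. Isoform-specific physiological substrates: p53-acK381 (SIRT1), […] (SIRT2), ACS2-acK642 (SIRT3), CPS1-succK537 (SIRT5). Sirtuins expressed in E. coli, Ni-NTA purified, tag cleaved, then size-exclusion chromatography.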
# [2] = biological target: T1, NAD-dependent protein deacetylase sirtuin-3, mitochondrial (Homo sapiens); assay: Activation of N-terminal his-tagged human SIRT3 (114 to 380 residues) deacylation activity expressed in Escherichia coli at 100 uM using ACS2-acK642 as substrate in presence of NAD+ by NADH oxidation-coupled enzymatic assay; conditions: filed as activator
# How it was run: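 Coupled PncA/GDH deacylation assay following NADPH oxidation to NADP+. 1.5 μM SIRT3 (E. coli-expressed, tag removed) with 50 μM ACS2-acK642 peptide and 100 μM NAD+, compound at 100 μM, 5% final DMSO.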
# [3] = biological target: T1, NAD-dependent protein deacetylase sirtuin-3, mitochondrial (Homo sapiens); assay: Activation of human SIRT3 overexpressing in human MDA-MB-231 cells assessed as increase in GDH activity at 50 uM incubated for 4 hrs by absorbance assay; format: cell-based; conditions: filed as activator
# How it was run: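 MDA-MB-231 cells exposed 4 h to 50 μM compound. 10^6 cells lysed in GDH assay buffer for 10 min on ice. Supernatant mixed with developer and glutamate, incubated 3 min at 37 °C, absorbance read at 450 nm with buffer blank subtracted. SIRT3-overexpressing MDA-MB-231 cells served as reference.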
# CAL-62 [4] = assay: Anticancer activity against human CAL-62 cells assessed as reduction in cell viability at 50 uM incubated for 24 to 48 hrs under normoxia condition by trypan blue exclusion assay; format: functional, cell-based; conditions: time 24-48 hrs, TDE = time-dependent effect
# How it was run: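 CAL-62 cells in RPMI 1640 with 10% FBS, treated with 50 μM compound (DMSO) for 24 and 48 h. Hypoxia induced with 200 μM CoCl2, kept in the medium during treatment. Viable cells counted by 0.4% trypan blue staining on a hemocytometer.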
# MDA-MB-231 [5] = assay: Downregulation of MMP9 gene expression in human MDA-MB-231 cells at 50 uM incubated for 48 hrs by qRT-PCR analysis; format: functional, cell-based
# How it was run: (§1)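 MDA-MB-231 cells treated with 50 μM compound for 48 h under normoxia, DMSO vehicle control. qRT-PCR quantified by the 2(−ΔCt) method as fold of control, mean ± SEM. Three independent experiments.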
# CAL-62 [6] = assay: Downregulation of EPAS-1 expression in human CAL-62 cells at 50 uM incubated for 48 hrs under hypoxia condition by Western blot analysis; format: functional, cell-based
# How it was run: (§2)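 CAL-62 or MDA-MB-231 cells made hypoxic with 200 μM CoCl2 for 24 h, then treated with 50 μM compound for 48 h with CoCl2 retained. Lysates (15 or 50 μg protein) immunoblotted for HIF-1α, EPAS-1 or CA-IX with ACTB, ECL detection. 3-TYP (1 μM) as control.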
# MDA-MB-231 [7] = assay: Downregulation of HIF1alpha expression in human MDA-MB-231 cells at 50 uM incubated for 48 hrs under hypoxia condition by Western blot analysis; format: functional, cell-based; how it was run: as §2
# MDA-MB-231 [8] = assay: Downregulation of EPAS-1 expression in human MDA-MB-231 cells at 50 uM incubated for 48 hrs under hypoxia condition by Western blot analysis; format: functional, cell-based; how it was run: as §2
# MDA-MB-231 [9] = assay: Downregulation of COL1A2 gene expression in human MDA-MB-231 cells at 50 uM incubated for 48 hrs by qRT-PCR analysis; format: functional, cell-based; how it was run: as §1
# MDA-MB-231 [10] = assay: Downregulation of MMP2 gene expression in human MDA-MB-231 cells at 50 uM incubated for 48 hrs by qRT-PCR analysis; format: functional, cell-based; how it was run: as §1
# MDA-MB-231 [11] = assay: Downregulation of ZEB1 gene expression in human MDA-MB-231 cells at 50 uM incubated for 48 hrs under hypoxia condition by qRT-PCR analysis; format: functional, cell-based
# How it was run: (§3)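 MDA-MB-231 cells pretreated with 200 μM CoCl2 to induce hypoxia, then exposed to 50 μM compound for 48 h with CoCl2 maintained. qRT-PCR by the 2(−ΔCt) method vs DMSO control, mean ± SEM. Four independent experiments.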
# MDA-MB-231 [12] = assay: Downregulation of COLLAGEN gene expression in human MDA-MB-231 cells at 50 uM incubated for 48 hrs under hypoxia condition by qRT-PCR analysis; format: functional, cell-based; how it was run: as §3
# MDA-MB-231 [13] = assay: Downregulation of MMP9 gene expression in human MDA-MB-231 cells at 50 uM incubated for 48 hrs under hypoxia condition by qRT-PCR analysis; format: functional, cell-based; how it was run: as §3
# MDA-MB-231 [14] = assay: Downregulation of SLUG gene expression in human MDA-MB-231 cells at 50 uM incubated for 48 hrs under hypoxia condition by qRT-PCR analysis; format: functional, cell-based; how it was run: as §3
Activity [1] [%],Activity [2] [%],Activity [3],Structure (SMILES),Activity (CAL-62 [4]),Activity (MDA-MB-231 [5]),Activity (CAL-62 [6]),Activity (MDA-MB-231 [7]),Activity (MDA-MB-231 [8]),Activity (MDA-MB-231 [9]),Activity (MDA-MB-231 [10]),Activity (MDA-MB-231 [11]),Activity (MDA-MB-231 [12]),Activity (MDA-MB-231 [13]),Activity (MDA-MB-231 [14])
149,178,Active,CCOC(=O)C1=CN(C(=O)c2cc(OC)cc(OC)c2)C=C(C(=O)OCC)C1c1ccccc1,Tde,Active,Active,Active,Active,Active,Active,Active,Active,Active,Active
158,387,Active,CCOC(=O)C1=CN(C(=O)c2ccc(OC)c(OC)c2)C=C(C(=O)OCC)C1c1ccccc1,Tde,Active,Active,Active,Active,Active,Active,Active,Active,Active,Active
